Measured values from different studies.
Cell line: MCF7
Read-out: cell growth or viability

SMILES | assay | conditions | IC50
O=C(O)c1nn(Cc2ccc(Cl)cc2Cl)c2ccccc12 | – | 48 h | 113 µM
O=C1C(=Nc2ccc(Cl)cc2Br)c2ccccc2N1Cc1ccc(Br)cc1 | MTT | 48 h | 2.54 µM
O=C(NCc1ccc(OC(F)(F)F)cc1)c1cn(Cc2ccc(F)cc2)c2ccc(Oc3ccccc3)cc2c1=O | MTT | 48 h | 79.6 µM
CC(C)c1cccc(C(C)C)c1N=C1C(=O)N(Cc2cccc(Cl)c2)c2ccccc21 | MTT | 48 h | 46.5 µM
CN1CCc2c(c3ccccc3n2Cc2ccc(C(=O)NO)cc2)C1 | CCK-8 | 48 h | 27.4 µM
C#CCn1c(C2CC(c3ccc(F)cc3)=NN2C(C)=O)nc2ccccc21 (stereo not shown) | LDH | 48 h | 2.97 µM
O=C(O)c1c[nH]c2ccc(Oc3ccccc3)cc2c1=O | MTT | – | ≥ 200 µM
CC(=O)OC[C@H]1O[C@@H](n2cc(Cn3c(C(=O)/C=C/c4ccc(F)cc4)nc4ccccc43)nn2)[C@H](OC(C)=O)[C@@H](OC(C)=O)[C@H]1OC(C)=O | LDH | 48 h | 2.48 µM
CC(=O)O[C@H]1C(=O)[C@@]2(C)[C@H]([C@H](OC(=O)c3ccccc3)[C@]3(O)C[C@H](OC(=O)[C@H](O)[C@@H](NC(=O)c4ccccc4)c4ccccc4)C(C)=C1C3(C)C)[C@]1(OC(C)=O)CO[C@@H]1C[C@@H]2O | – | – | 0.00751 µM
O=S(=O)([O-])c1ccc(O)c(C=NNC(=S)Nc2cccc3ccccc23)c1.[Na+] | MTT | 48 h | > 800 µg/mL
O=C1CS/C(=N\c2cc(C(F)(F)F)ccc2-c2nnc(N3C(=O)CS/C3=N\c3cccc(Cl)c3)s2)N1c1cccc(Cl)c1 | MTT | – | 49.2 µM
O=[N+]([O-])c1cc(Br)c(O)c(C=NNc2ccccc2)c1 | MTT | 24 h | 6.4 µM
O=C1/C(=C/c2ccc3ccccc3c2O)NC(=S)N1c1ccccc1 | MTT | – | 8.1 µg/mL
COc1cc(N=C2C(=O)N(Cc3ccccc3)c3ccccc32)cc(OC)c1 | MTT | 48 h | 0.56 µM
O=C1CS/C(=N\c2ccccc2Cl)N1c1nnc(-c2ccc(C(F)(F)F)cc2/N=C2\SCC(=O)N2c2ccccc2Cl)s1 | MTT | – | 47.1 µM
COc1cccc2c1C(=O)c1c(O)c3c(c(O)c1C2=O)C[C@@](O)(C(=O)CO)C[C@@H]3O[C@H]1C[C@H](N)[C@H](O)[C@H](C)O1 | MTT | 24 h | 18.4 µM
O=C1C(=Nc2ccc(Cl)cc2Br)c2ccccc2N1Cc1ccc([N+](=O)[O-])cc1 | MTT | 48 h | 2.33 µM
C(=N\Nc1cc(N/N=C/c2cccc3cccnc23)ncn1)/c1cccc2cccnc12 | MTT | 48 h | 7.02 µM
COc1cccc(NC(=S)N/N=C/c2cccc3cc4ccccc4nc23)c1 | MTT | 48 h | > 50 µM
O=[N+]([O-])c1ccc(O)c(C=NNc2ccc(Cl)cc2)c1 | MTT | 24 h | 9.3 µM
O=C(C=Cc1ccc(OCCCCOc2ccc(C=CC(=O)c3cccs3)cc2)cc1)c1cccs1 | MTT | 48 h | 134 µM
Cc1nc2ccc(-c3ccc(F)cc3F)cc2c(O)c1C(=O)O | MTT | 48 h | ≥ 100 µM
COc1ccc2c(-c3nc(-c4ccccc4)no3)nn(Cc3ccncc3)c2c1 | – | 48 h | 86.5 µM
C=CCN1C(=O)C(=Nc2cccc(C)c2)c2ccccc21 | MTT | 48 h | > 100 µM
Fc1ccccc1Nc1nc(-c2ccncc2)nc2c1CNCC2 | MTT | – | > 100 µM
COc1ccc(N(Cc2csc(-c3ccccc3)n2)C(=O)CCCCCC(=O)NO)cc1 | MTT | 72 h | 3.12 µM
C[C@H]1[C@H](C)CC[C@]2(C)CC[C@]3(C)C(=CC(=O)[C@@H]4[C@@]5(C)CC[C@@H](O)[C@](C)(C(=O)NCc6cn(-c7ccc(Cl)cc7)nn6)[C@@H]5CC[C@]43C)[C@H]12 | MTT | 24 h | 134 µM
COc1cccc2c1C(=O)c1c(O)c3c(c(O)c1C2=O)C[C@@](O)(C(=O)CO)C[C@@H]3O[C@H]1C[C@H](N)[C@H](O)[C@H](C)O1 | MTT | 48 h | 3.1 µM

SMILES | assay | conditions | IC50
Cc1cccc(N=C2C(=O)N(Cc3ccc(Br)cc3)c3ccccc32)c1 | MTT | 48 h | 9.69 µM
C/C(=N\c1nc(N)nc(/N=C(\C)c2c(O)c3ccccc3oc2=O)n1)c1c(O)c2ccccc2oc1=O | MTT | 48 h | 6.68 µM
NNc1nc2ccc(Br)cc2c(=O)n1-c1ccc(F)cc1 | MTT | 48 h | 10 µM
Clc1ccc(Cn2nc(-c3ncc(-c4ccccc4)s3)c3ccccc32)c(Cl)c1 | – | 48 h | 65.2 µM
O=C(NO)Nc1nc2ccc(Br)cc2c(=O)n1-c1ccccc1 | MTT | 48 h | 29.6 µM
C[C@H]1[C@H](C)CC[C@]2(C)CC[C@]3(C)C(=CC(=O)[C@@H]4[C@@]5(C)CC[C@@H](O)[C@](C)(C(=O)NCc6cn(-c7cccc(C(F)(F)F)c7)nn6)[C@@H]5CC[C@]43C)[C@H]12 | MTT | 24 h | 73.2 µM
COc1ccccc1/C=N/N=C1\C(=O)Nc2ccccc21 | MTT | 48 h | 22.1 µg/mL
NNc1nc2c(Cl)cc(Cl)cc2c(=O)n1-c1ccc(F)cc1 | MTT | 48 h | > 200 µM
O=[N+]([O-])c1cc(Br)c(O)c(C=NNc2ccc(Cl)cc2)c1 | MTT | 24 h | 10.1 µM
CO[C@H]1[C@H](O[C@H]([C@H]2O[C@@H](n3ccc(=O)[nH]c3=O)[C@H](O)[C@@H]2O)[C@H](NCCCNC(=O)[C@@H](NC(=O)[C@@H](NC(=O)N[C@H](C(=O)O)C(C)C)[C@@H]2CCN=C(N)N2)[C@@H](O)C(C)C)C(=O)O)O[C@H](CN)[C@H]1O | WST-1 | – | > 35 µM
O=C1CS/C(=N\c2cc(C(F)(F)F)ccc2-c2nnc(N3C(=O)CS/C3=N\c3ccc(Cl)cc3)s2)N1c1ccc(Cl)cc1 | MTT | – | 52.5 µM
CC(=O)O[C@@H]1[C@@H](OC(C)=O)[C@H](OC(C)=O)CO[C@H]1n1cc(Cn2c(C(C)=O)nc3ccccc32)nn1 | LDH | 48 h | 2.73 µM
c1ccc(Cn2nc(-c3ncc(-c4ccccc4)s3)c3ccccc32)cc1 | – | 48 h | 73.8 µM
C/C(=N\N=C(/C)c1c(O)c2ccccc2oc1=O)c1c(O)c2ccccc2oc1=O | MTT | 48 h | 33.6 µM
CCOC(=O)c1c(C)nc2ccc(-c3ccc(F)cc3F)cc2c1O | MTT | 48 h | 27 µM
O=C1C(Cl)=C(n2ccnc2)C(=O)c2ccccc21 | MTT | 24 h | 48.8 µg/mL
CCc1ccc(N=C2C(=O)N(Cc3ccccc3)c3ccccc32)cc1 | MTT | 48 h | 10.5 µM
NS(=O)(=O)c1ccc(-n2nc(C(=O)NN=Cc3cccnc3)cc2-c2ccccc2)cc1 | fluorescence | 48 h | 34.1 µM
O=C1Nc2ccccc2C1=Nc1ccc(Cl)cc1 | MTT | 48 h | 72.3 µM
NS(=O)(=O)c1ccc(-n2nc(C(=O)NN=Cc3ccccc3O)cc2-c2ccccc2)cc1 | fluorescence | 48 h | 18 µM
O=C(O)c1cn(Cc2ccc(C(F)(F)F)cc2)c2ccc(Oc3ccccc3)cc2c1=O | MTT | 48 h | 21.2 µM
CNC(=O)c1cc(Oc2ccc(NC(=O)Nc3ccc(Cl)c(C(F)(F)F)c3)cc2)ccn1 | MTT | 48 h | 7.06 µM
CC(C)CNC(=S)N/N=C/c1cccc2cc3ccccc3nc12 | MTT | 48 h | > 50 µM
CN(C)C(=S)[N-]N=C(c1ccccn1)c1ccccn1.[O]=[V+]=[O] | MTT | – | 0.89 µM
CC(=NNC(=O)c1cc(-c2ccccc2)n(-c2ccc(S(N)(=O)=O)cc2)n1)c1ccc(Br)cc1 | fluorescence | 48 h | 35.4 µM
NNc1nc2c(Cl)cc(Cl)cc2c(=O)n1-c1ccccc1 | MTT | 48 h | > 200 µM
FC(F)(F)c1ccc(-c2nnc(-c3nn(Cc4ccc(Cl)cc4Cl)c4ccccc34)o2)cc1 | – | 48 h | 71.1 µM
